Data taken from article PMC3806060 (Journal of medicinal chemistry, 2013).
Entries after “also recorded” stand apart in the source; their conditions may differ. Like-named read-outs stand apart in the source and are kept apart here.

Experiments:
[1] = tested on: H146 small-cell lung cancer cell line; assay: Cell growth inhibition assay; assay type: cell-based, Human; conditions: for Cellular activity in H146: at 1 μM; for Times less potent than compound 5 in H146 cell growth inhibition: versus 5; for Times less potent than compound 28 in H146 cell growth inhibition: versus 28
Bcl-2 [2] = molecular target: T1, Bcl-2 (Homo sapiens, UniProt P10415); assay: FP based competitive binding assay, Bcl-2; conditions: versus 4
Bcl-2 [3] = molecular target: T1, Bcl-2; conditions: read-out: Ki, binding to Bcl-2; cited from earlier work
Bcl-xL = Bcl-xL (Homo sapiens, UniProt Q07817); conditions: read-out: Ki, binding to Bcl-xL; cited from earlier work
[4] = cited from earlier work
H146 xenograft tumors = assay: Western blot of H146 xenograft tumor tissue for cleavage of PARP and caspase-3; assay type: in vivo, SCID mice; conditions: single dose 15 mg/kg i.v., 3 and 6 h time points
In short: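 SCID mice carried subcutaneous H146 xenografts (5 × 10^6 cells with Matrigel) of approximately 100 mm3. They received a single 15 mg/kg i.v. dose of test compound or vehicle. Tumors were harvested at 3, 6 or 24 h, and western blot measured total and cleaved PARP and caspase-3.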

Mcl-1 = Mcl-1 (Homo sapiens, UniProt Q07820); assay: FP based competitive binding assay, Mcl-1; conditions: at concentrations as high as 2 μM
[5] = tested on: H146 small-cell lung cancer xenograft; assay: Antitumor efficacy in the H146 xenograft tumor model; assay type: in vivo, SCID mice; conditions: for Antitumor activity / Tumor regression: daily, 5 days a week for 2 weeks
In short: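 Subcutaneous dorsal xenografts in SCID mice: 5 × 10^6 H146 cells with Matrigel, one tumor per mouse. At 100–150 mm3 (mean 126 mm3), animals randomized into groups of 8. Vehicle or test compound given i.v. at 15 mg/kg, daily, 5 days/week for 2 weeks. Tumor size and body weight measured 3×/week during and 2×/week after dosing. Data are mean tumor volume ± SEM; two-way ANOVA and unpaired two-tailed t test, P < 0.05.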

[6] = tested on: small-cell lung cancer cell lines; assay type: cell-based, Human; conditions: for IC50: Homo sapiens
In short: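 H146, H1963, H187 and H1417 small-cell lung cancer lines were maintained in RPMI-1640 with 10% FBS. Cells were exposed to various concentrations of test compound for 4 days. WST-8 was added for a further 1–2 h and absorbance read at 450 nm. IC50 was calculated against untreated cells, with at least three independent experiments per line.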

T1 sequence (P10415 whole entry): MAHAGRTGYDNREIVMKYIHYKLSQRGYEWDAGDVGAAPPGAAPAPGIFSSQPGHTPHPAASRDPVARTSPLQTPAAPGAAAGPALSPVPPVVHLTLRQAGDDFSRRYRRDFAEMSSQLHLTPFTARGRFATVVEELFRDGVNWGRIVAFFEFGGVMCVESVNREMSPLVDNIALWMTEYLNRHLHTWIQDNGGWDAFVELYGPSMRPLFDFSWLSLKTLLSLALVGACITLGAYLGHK
Sequence of Mcl-1 (Q07820 whole entry): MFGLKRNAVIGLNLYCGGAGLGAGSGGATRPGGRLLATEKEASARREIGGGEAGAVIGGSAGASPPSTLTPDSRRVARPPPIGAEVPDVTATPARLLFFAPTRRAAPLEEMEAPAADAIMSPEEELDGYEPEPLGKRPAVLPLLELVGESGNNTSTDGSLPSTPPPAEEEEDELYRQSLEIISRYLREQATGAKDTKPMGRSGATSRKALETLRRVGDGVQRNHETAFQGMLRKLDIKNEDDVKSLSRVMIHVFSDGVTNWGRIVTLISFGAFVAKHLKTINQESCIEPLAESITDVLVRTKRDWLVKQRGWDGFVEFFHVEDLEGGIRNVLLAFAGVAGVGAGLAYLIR
Sequence of Bcl-xL (Q07817 whole entry): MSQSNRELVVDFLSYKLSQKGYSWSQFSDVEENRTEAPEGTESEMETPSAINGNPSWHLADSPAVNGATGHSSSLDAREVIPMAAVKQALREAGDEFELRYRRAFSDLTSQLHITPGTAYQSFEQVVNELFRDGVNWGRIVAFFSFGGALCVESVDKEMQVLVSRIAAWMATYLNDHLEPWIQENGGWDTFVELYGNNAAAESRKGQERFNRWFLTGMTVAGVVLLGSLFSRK

## Cc1c(C#N)c(-c2cccc(N3CCN(c4ccc(NS(=O)(=O)c5ccc(N[C@H](CCN(C)C)CSc6ccccc6)c([N+](=O)[O-])c5)cc4)CC3)c2)c(-c2ccc(Cl)cc2)n1C [Compound 15, (R)-N-(4-(4-(3-(2-(4-Chlorophenyl)-4-cyano-1,5-dimethyl-1H-pyrrol-3-yl)phenyl)piperazin-1-yl)phenyl)-4-(4-(dimethylamino)-1-(phenylthio)butan-2-ylamino)-3-nitrobenzenesulfonamide]
[1]; versus 4
  Times less potent than compound 4 in H146 cell growth inhibition: 8 times
Bcl-2 [2]
  Times less potent than compound 4 in binding to Bcl-2: > 10 times

## Cc1c(C(=O)O)c(-c2cccc(N3CCN(c4ccc(NS(=O)(=O)c5ccc(N[C@H](CCN(C)C)CSc6ccccc6)c([N+](=O)[O-])c5)cc4)CC3)c2)c(-c2ccc(Cl)cc2)n1C [Compound 4]
Bcl-2 [3]
  Ki: < 1 nM
Bcl-xL
  Ki: < 1 nM
[4]
  Chemical stability: excellent chemical stability

## CN(C)CC[C@H](CSc1ccccc1)Nc1ccc(S(=O)(=O)Nc2ccc(N3CCN(c4cccc(-c5c(C(=O)NS(C)(=O)=O)cnn5-c5ccc(Cl)cc5)c4)CC3)cc2)cc1[N+](=O)[O-] [Compound 24, (R)-1-(4-Chlorophenyl)-5-(3-(4-(4-(4-(4-(dimethylamino)-1-(phenylthio)butan-2-ylamino)-3-nitrophenylsulfonamido)phenyl)piperazin-1-yl)phenyl)-N-(methylsulfonyl)-1H-pyrazole-4-carboxamide]
[1]
  Cellular activity in H146: minimal activity

## CN(C)CC[C@H](CSc1ccccc1)Nc1ccc(S(=O)(=O)Nc2ccc(N3CCN(c4cccc(-c5c(C(=O)O)c(C(F)(F)F)n(C)c5-c5ccc(Cl)cc5)c4)CC3)cc2)cc1[N+](=O)[O-] [Compound 16, (R)-5-(4-Chlorophenyl)-4-(3-(4-(4-(4-(4-(dimethylamino)-1-(phenylthio)butan-2-ylamino)-3-nitrophenylsulfonamido)phenyl)piperazin-1-yl)phenyl)-1-methyl-2-(trifluoromethyl)-1H-pyrrole-3-carboxylic acid]
[1]; versus 4
  Times less potent than compound 4 in H146 cell growth inhibition: 8 times

## CN(C)CC[C@H](CSc1ccccc1)Nc1ccc(S(=O)(=O)Nc2ccc(N3CCN(c4cccc(-c5c(C(=O)O)nn(C)c5-c5ccc(Cl)cc5)c4)CC3)cc2)cc1[N+](=O)[O-] [Compound 25, (R)-5-(4-Chlorophenyl)-4-(3-(4-(4-(4-(4-(dimethylamino)-1-(phenylthio)butan-2-ylamino)-3-nitrophenylsulfonamido)phenyl)piperazin-1-yl)phenyl)-1-methyl-1H-pyrazole-3-carboxylic acid]
[1]
  Cellular activity in H146: minimal activity

## Cc1c(Cl)c(-c2cccc(N3CCN(c4ccc(NS(=O)(=O)c5ccc(N[C@H](CCN(C)C)CSc6ccccc6)c([N+](=O)[O-])c5)cc4)CC3)c2)c(-c2ccc(Cl)cc2)n1C [Compound 13, (R)-N-(4-(4-(3-(4-Chloro-2-(4-chlorophenyl)-1,5-dimethyl-1H-pyrrol-3-yl)phenyl)piperazin-1-yl)phenyl)-4-(4-(dimethylamino)-1-(phenylthio)butan-2-ylamino)-3-nitrobenzenesulfonamide]
[1]; versus 4
  Times less potent than compound 4 in H146 cell growth inhibition: > 100 times
Bcl-2 [2]
  Times less potent than compound 4 in binding to Bcl-2: 100 times

## Cc1c(C(=O)NS(C)(=O)=O)c(-c2cccc(N3CCN(c4ccc(NS(=O)(=O)c5ccc(N[C@H](CCN(C)C)CSc6ccccc6)c([N+](=O)[O-])c5)cc4)CC3)c2)c(-c2ccc(Cl)cc2)n1C(C)C [Compound 32, (R)-5-(4-Chlorophenyl)-4-(3-(4-(4-(4-(4-(dimethylamino)-1-(phenylthio)butan-2-ylamino)-3-nitrophenylsulfonamido)phenyl)piperazin-1-yl)phenyl)-1-isopropyl-2-methyl-N-(methylsulfonyl)-1H-pyrrole-3-carboxamide]
H146 xenograft tumors
  Cleavage of PARP and caspase-3 in H146 tumor tissue: robust cleavage of PARP and caspase-3
Mcl-1
  Binding to Mcl-1: no appreciable binding; also recorded: does not show any appreciable binding
[5]; 15 mg/kg i.v.
  Antitumor activity: strong antitumor activity
  Tumor regression: rapid, complete and durable tumor regression; also recorded: rapid, complete and persistent tumor regression
[5]; H146 xenograft efficacy study, 15 mg/kg i.v., during or after treatment
  Weight loss: < 5%
[5]; day 62, 18 days after end of treatment, 15 mg/kg i.v.
  Mice with measurable tumors, of 8 treated: none
[5]; day 117, 8 mice, 130 mm^3 at start of treatment (day 33)
  Average tumor size: 47 mm^3
[5]; day 117, 74 days after end of treatment, 8 mice, 15 mg/kg i.v.
  Mice without measurable tumors: 50%
[6]; read-out: IC50, cancer cell growth inhibition
  IC50: 1 to 2 nM
[6]; read-out: IC50, cell growth inhibition
  IC50: 1 to 2.3 nM
[6]; versus 1, each of H1963, H187, H1417, based on IC50
  Times more potent than compound 1 in cell growth inhibition: > 50 times
[6]; versus 2, each of H1963, H187, H1417, based on IC50
  Times more potent than compound 2 in cell growth inhibition: > 10 times

## Cc1cc(-c2cccc(N3CCN(c4ccc(NS(=O)(=O)c5ccc(N[C@H](CCN(C)C)CSc6ccccc6)c([N+](=O)[O-])c5)cc4)CC3)c2)c(-c2ccc(Cl)cc2)n1C [Compound 7]
[1]; at concentrations as high as 10 μM
  Inhibition of cell growth in H146: completely inactive

## CN(C)CC[C@H](CSc1ccccc1)Nc1ccc(S(=O)(=O)Nc2ccc(N3CCN(c4cccc(-c5c(C(=O)NS(C)(=O)=O)ncn5-c5ccc(Cl)cc5)c4)CC3)cc2)cc1[N+](=O)[O-] [Compound 23, (R)-1-(4-Chlorophenyl)-5-(3-(4-(4-(4-(4-(dimethylamino)-1-(phenylthio)butan-2-ylamino)-3-nitrophenylsulfonamido)phenyl)piperazin-1-yl)phenyl)-N-(methylsulfonyl)-1H-imidazole-4-carboxamide]
[1]
  Cellular activity in H146: minimal activity

## Cc1c(C(=O)O)c(-c2cccc(N3CCN(c4ccc(NS(=O)(=O)c5ccc(N[C@H](CCN(C)C)CSc6ccccc6)c([N+](=O)[O-])c5)cc4)CC3)c2)c(-c2ccc(Cl)cc2)n1C(C)C [Compound 28]
[1]; versus 4
  Times more potent than compound 4 in H146 cell growth inhibition: 20 times

## CCCn1c(C)c(C(=O)O)c(-c2cccc(N3CCN(c4ccc(NS(=O)(=O)c5ccc(N[C@H](CCN(C)C)CSc6ccccc6)c([N+](=O)[O-])c5)cc4)CC3)c2)c1-c1ccc(Cl)cc1 [Compound 29, (R)-5-(4-Chlorophenyl)-4-(3-(4-(4-(4-(4-(dimethylamino)-1-(phenylthio)butan-2-ylamino)-3-nitrophenylsulfonamido)phenyl)piperazin-1-yl)phenyl)-2-methyl-1-propyl-1H-pyrrole-3-carboxylic acid]
[1]
  Times less potent than compound 5 in H146 cell growth inhibition: > 5 times
  Times less potent than compound 28 in H146 cell growth inhibition: > 10 times

## CCCCn1c(C)c(C(=O)O)c(-c2cccc(N3CCN(c4ccc(NS(=O)(=O)c5ccc(N[C@H](CCN(C)C)CSc6ccccc6)c([N+](=O)[O-])c5)cc4)CC3)c2)c1-c1ccc(Cl)cc1 [Compound 30, (R)-1-Butyl-5-(4-chlorophenyl)-4-(3-(4-(4-(4-(4-(dimethylamino)-1-(phenylthio)butan-2-ylamino)-3-nitrophenylsulfonamido)phenyl)piperazin-1-yl)phenyl)-2-methyl-1H-pyrrole-3-carboxylic acid]
[1]
  Times less potent than compound 5 in H146 cell growth inhibition: > 5 times
  Times less potent than compound 28 in H146 cell growth inhibition: > 10 times

## Cc1c(C(F)(F)F)c(-c2cccc(N3CCN(c4ccc(NS(=O)(=O)c5ccc(N[C@H](CCN(C)C)CSc6ccccc6)c([N+](=O)[O-])c5)cc4)CC3)c2)c(-c2ccc(Cl)cc2)n1C [Compound 14, (R)-N-(4-(4-(3-(2-(4-Chlorophenyl)-1,5-dimethyl-4-(trifluoromethyl)-1H-pyrrol-3-yl)phenyl)piperazin-1-yl)phenyl)-4-(4-(dimethylamino)-1-(phenylthio)butan-2-ylamino)-3-nitrobenzenesulfonamide]
[1]; versus 4
  Times less potent than compound 4 in H146 cell growth inhibition: > 100 times
Bcl-2 [2]
  Times less potent than compound 4 in binding to Bcl-2: 100 times

## CCn1c(C)c(C(=O)NS(C)(=O)=O)c(-c2cccc(N3CCN(c4ccc(NS(=O)(=O)c5ccc(N[C@H](CCN(C)C)CSc6ccccc6)c([N+](=O)[O-])c5)cc4)CC3)c2)c1-c1ccc(Cl)cc1 [Compound 31, (R)-5-(4-Chlorophenyl)-4-(3-(4-(4-(4-(4-(dimethylamino)-1-(phenylthio)butan-2-ylamino)-3-nitrophenylsulfonamido)phenyl)piperazin-1-yl)phenyl)-1-ethyl-2-methyl-N-(methylsulfonyl)-1H-pyrrole-3-carboxamide]
H146 xenograft tumors
  Cleavage of PARP and caspase-3 in H146 tumor tissue: robust cleavage of PARP and caspase-3
Mcl-1
  Binding to Mcl-1: no appreciable binding
[5]; 15 mg/kg i.v.
  Antitumor activity: strong antitumor activity
  Tumor regression: partial tumor regression
